pIC50: −log10 of the molar value.
Tests used:
KM12 [1] = assay: Cell cycle arrest in human KM12 cells assessed as accumulation of cells at G1 phase at 250 nM measured after 48 hrs by AnnexinV-FITC/PI staining based flowcytometry method relative to control; assay type: functional
[2] = biological target: BDNF/NT-3 growth factors receptor (Homo sapiens, UniProt Q16620); assay: Inhibition of recombinant His-tagged human TRKB expressed in baculovirus expression system at 1 uM measured by select screen assay relative to control
Method in brief: (§1)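 Single-concentration profiling at 1.0 µM in a 28-kinase SelectScreen panel; percent inhibition reported.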

[3] = Stability in human liver microsomes assessed as compound remaining in presence of NADPH at 100 uM measured after 60 mins by LC-MS/MS analysis; assay type: ADME, Microsome; conditions: read-out: Stability
Method in brief: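 Human liver microsomes diluted to 0.59 mg/mL working solution in 100 mM potassium phosphate, prewarmed 10 min at 37 °C; compound added from a 100 µM working solution. NADPH (in 10 mM MgCl2) added to one plate, buffer instead in no-cofactor control. Incubated at 37 °C, quenched at 5, 15, 30, 45, 60 min, centrifuged, analysed by LC-MS/MS.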

[4] = biological target: AMP-activated protein kinase, AMPK (Homo sapiens) (UniProt P54646+O43741+P54619+Q9UGJ0+Q9Y478+Q13131+Q9UGI9); assay: Inhibition of recombinant GST-tagged His-tagged full length human AMPK expressed in baculovirus expression system at 1 uM measured by select screen assay; method in brief: as §1
[5] = AUC (last) in Sprague dawley rat at 3 mg/kg, po; assay type: ADME, organism-based; design: time 0 - last, route oral, dose 3 mg/kg; conditions: in vivo
Method in brief: (§2)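 Blood was collected into heparin tubes at specified time points and centrifuged at once (4 °C, 4000 rpm, 20 min). Plasma levels were quantified by LC-MS/MS. Parameters came from noncompartmental analysis.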

KM12 [6] = assay: Cell cycle arrest in human KM12 cells assessed as accumulation of cells at S phase at 1000 nM measured after 48 hrs by AnnexinV-FITC/PI staining based flowcytometry method relative to control; assay type: functional
[7] = biological target: Mitogen-activated protein kinase 3 (Homo sapiens) (UniProt P27361); assay: Inhibition of recombinant GST-tagged full length human ERK1 expressed in Escherichia coli expression system at 1 uM measured by select screen assay relative to control; method in brief: as §1
KM12 [8] = assay: Induction of apoptosis in human KM12 cells assessed as viable cells at 125 nM measured after 48 hrs by AnnexinV-FITC/PI staining based flowcytometry assay relative to control; assay type: functional; conditions: read-out: Activity
Method in brief: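 10^5 cells in Annexin V binding buffer stained with FITC-Annexin V and PI for 10 min at room temperature in the dark, diluted with PBS and analysed by flow cytometry (FITC 494/518 nm, PI 535/617 nm).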

[9] = biological target: Aurora kinase A (Homo sapiens) (UniProt O14965); assay: Inhibition of recombinant His-tagged full length human Aurora A expressed in baculovirus expression system at 1 uM measured by select screen assay relative to control; method in brief: as §1
[10] = biological target: NT-3 growth factor receptor (Homo sapiens, UniProt Q16288); assay: Inhibition of N-terminal GST-tagged human TRKC (456 to 825 residues) expressed in Sf21 using TK as substrate in presence of ATP measured after 40 mins by HTRF assay
[11] = biological target: Serine/threonine-protein kinase B-raf (Homo sapiens) (UniProt P15056); assay: Inhibition of recombinant GST-tagged human full length BRAF expressed in baculovirus expression system at 1 uM measured by select screen assay relative to control; method in brief: as §1
KM12 [12] = assay: Cell cycle arrest in human KM12 cells assessed as accumulation of cells at greater G1 phase at 250 nM measured after 48 hrs by AnnexinV-FITC/PI staining based flowcytometry method relative to control; assay type: functional
KM12 [13] = assay: Cell cycle arrest in human KM12 cells assessed as accumulation of cells at less G1 phase at 500 nM measured after 48 hrs by AnnexinV-FITC/PI staining based flowcytometry method relative to control; assay type: functional
KM12 [14] = assay: Cell cycle arrest in human KM12 cells assessed as accumulation of cells at greater G1 phase at 125 nM measured after 48 hrs by AnnexinV-FITC/PI staining based flowcytometry method relative to control; assay type: functional
[15] = MRT in Sprague dawley rat at 1 mg/kg, iv; assay type: ADME, organism-based; conditions: in vivo
Method in brief: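 Male-unspecified SD rats, n = 3 per group, single i.v. dose 1 mg/kg or oral 3 mg/kg. Blood drawn into heparin tubes at set times, centrifuged at 4 °C, plasma quantified by LC-MS/MS; noncompartmental parameters fitted.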

[16] = Clearance in Sprague dawley rat at 1 mg/kg, iv; assay type: ADME, organism-based; conditions: in vivo; method in brief: as §2
KM12 [17] = assay: Induction of apoptosis in human KM12 cells assessed as early apoptotic cells at 1000 nM measured after 48 hrs by AnnexinV-FITC/PI staining based flowcytometry assay relative to control; assay type: functional
Method in brief: (§3)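 They were detached with trypsin, washed twice in PBS, and 10^5 cells were suspended in Annexin V binding buffer. Cells were stained with FITC-Annexin V and PI for 10 min at room temperature in the dark, diluted with PBS and analysed by flow cytometry.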

[18] = biological target: Hepatocyte growth factor receptor (Homo sapiens) (UniProt P08581); assay: Inhibition of recombinant His-tagged human MET expressed in baculovirus expression system at 1 uM measured by select screen assay relative to control; method in brief: as §1
[19] = Stability in human plasma assessed as compound remaining incubated for 10 mins by LC-MS/MS analysis; assay type: ADME, cell-free; conditions: read-out: Stability
Method in brief: (§4)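 Pooled frozen human plasma thawed at 37 °C, centrifuged to remove clots, pH adjusted to 7.4 if required. Spiked to 2 µM final (from 100 µM dosing solution), in duplicate, incubated at 37 °C in a water bath. Sampled at 0, 10, 30, 60 and 120 min, quenched with acetonitrile stop solution containing internal standards, centrifuged, and supernatant analysed by LC-MS/MS for percent remaining.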

[20] = Stability in human plasma assessed as compound remaining incubated for 60 mins by LC-MS/MS analysis; assay type: ADME, cell-free; conditions: read-out: Stability; method in brief: as §4
KM12 [21] = assay: Induction of apoptosis in human KM12 cells assessed as late apoptotic cells at 125 nM measured after 48 hrs by AnnexinV-FITC/PI staining based flowcytometry assay relative to control; assay type: functional; method in brief: as §3
[22] = Stability in human plasma assessed as half life incubated for 0 mins by LC-MS/MS analysis; assay type: ADME, cell-free; method in brief: as §4
[23] = biological target: High affinity nerve growth factor receptor (Homo sapiens, UniProt P04629); assay: Inhibition of recombinant His-tagged human TRKA expressed in baculovirus expression system at 1 uM measured by select screen assay relative to control; method in brief: as §1
CYP3A4 = CYP3A4 (Homo sapiens, UniProt P08684); assay: Inhibition of CYP3A4 in human liver microsomes at 10 uM preincubated for 10 mins followed by addition of NADPH and measured after 15 mins by LC-MS/MS analysis; assay type: ADME
Method in brief: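 Pooled human liver microsomes (0.253 mg/mL) with test compound at 10 µM and probe substrates: phenacetin (CYP1A2), diclofenac (CYP2C9), S-mephenytoin (CYP2C19), dextromethorphan (CYP2D6), midazolam (CYP3A4). 10 min preincubation at 37 °C, NADPH-regenerating system added, 15 min at 37 °C. Stopped with cold acetonitrile containing tolbutamide/labetalol internal standards, centrifuged, supernatant read by LC-MS/MS; % inhibition.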

[24] = biological target: Tyrosine-protein kinase JAK2 (Homo sapiens) (UniProt O60674); assay: Inhibition of recombinant GST-tagged human JAK2 expressed in baculovirus expression system at 1 uM measured by select screen assay relative to control; method in brief: as §1
Chain of Tyrosine-protein kinase JAK2 (Homo sapiens) (O60674 whole entry): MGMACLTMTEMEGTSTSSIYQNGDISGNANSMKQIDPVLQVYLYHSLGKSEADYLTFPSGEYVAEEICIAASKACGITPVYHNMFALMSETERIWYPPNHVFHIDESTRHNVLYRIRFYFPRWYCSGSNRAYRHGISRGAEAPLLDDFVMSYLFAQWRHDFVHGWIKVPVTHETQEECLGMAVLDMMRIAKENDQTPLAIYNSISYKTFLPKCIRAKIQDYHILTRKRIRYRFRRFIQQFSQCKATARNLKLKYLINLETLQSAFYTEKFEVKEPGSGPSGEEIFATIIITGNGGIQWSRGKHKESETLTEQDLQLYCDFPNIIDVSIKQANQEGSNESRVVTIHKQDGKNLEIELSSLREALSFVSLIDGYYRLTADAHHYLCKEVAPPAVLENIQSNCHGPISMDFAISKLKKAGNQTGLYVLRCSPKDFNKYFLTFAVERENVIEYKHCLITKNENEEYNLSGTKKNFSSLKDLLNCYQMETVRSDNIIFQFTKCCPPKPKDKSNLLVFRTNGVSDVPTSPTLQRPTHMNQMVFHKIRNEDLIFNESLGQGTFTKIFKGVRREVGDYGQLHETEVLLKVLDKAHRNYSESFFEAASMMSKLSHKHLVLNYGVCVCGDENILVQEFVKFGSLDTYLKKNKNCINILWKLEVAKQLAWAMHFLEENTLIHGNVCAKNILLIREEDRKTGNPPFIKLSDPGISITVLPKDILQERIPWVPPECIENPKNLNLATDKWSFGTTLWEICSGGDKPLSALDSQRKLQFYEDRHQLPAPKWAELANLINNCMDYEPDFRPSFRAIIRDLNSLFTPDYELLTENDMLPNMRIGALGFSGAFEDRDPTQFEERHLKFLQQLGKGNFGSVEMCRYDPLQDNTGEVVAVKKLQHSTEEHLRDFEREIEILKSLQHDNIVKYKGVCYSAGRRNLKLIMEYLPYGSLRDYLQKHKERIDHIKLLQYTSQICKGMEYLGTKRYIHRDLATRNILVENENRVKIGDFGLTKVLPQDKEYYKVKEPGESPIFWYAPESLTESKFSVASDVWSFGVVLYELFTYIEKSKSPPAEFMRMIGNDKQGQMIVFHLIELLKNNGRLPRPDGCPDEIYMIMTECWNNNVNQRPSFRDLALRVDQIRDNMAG

Chain of BDNF/NT-3 growth factors receptor (Q16620 32-822 limits assumed): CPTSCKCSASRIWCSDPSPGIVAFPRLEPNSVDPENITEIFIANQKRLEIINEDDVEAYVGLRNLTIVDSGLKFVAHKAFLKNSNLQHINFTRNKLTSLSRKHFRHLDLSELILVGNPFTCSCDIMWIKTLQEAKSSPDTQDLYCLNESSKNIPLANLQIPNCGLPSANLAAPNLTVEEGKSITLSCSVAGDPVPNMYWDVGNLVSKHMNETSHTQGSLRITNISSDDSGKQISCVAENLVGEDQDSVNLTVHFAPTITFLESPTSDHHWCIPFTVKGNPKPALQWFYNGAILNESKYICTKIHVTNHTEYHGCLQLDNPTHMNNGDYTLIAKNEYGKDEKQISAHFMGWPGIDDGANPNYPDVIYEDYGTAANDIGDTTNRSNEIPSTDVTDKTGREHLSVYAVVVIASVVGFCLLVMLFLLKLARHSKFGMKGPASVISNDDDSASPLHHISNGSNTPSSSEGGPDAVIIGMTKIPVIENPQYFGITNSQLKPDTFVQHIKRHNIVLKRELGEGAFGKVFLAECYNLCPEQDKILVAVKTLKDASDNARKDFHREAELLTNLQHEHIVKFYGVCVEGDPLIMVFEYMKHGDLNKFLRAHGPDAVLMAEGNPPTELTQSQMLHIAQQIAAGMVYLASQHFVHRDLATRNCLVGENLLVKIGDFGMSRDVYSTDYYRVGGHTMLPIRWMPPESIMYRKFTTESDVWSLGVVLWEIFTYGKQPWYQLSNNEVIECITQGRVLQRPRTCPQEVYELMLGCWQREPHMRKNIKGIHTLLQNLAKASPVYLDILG
Chain of Serine/threonine-protein kinase B-raf (Homo sapiens) (P15056 whole entry): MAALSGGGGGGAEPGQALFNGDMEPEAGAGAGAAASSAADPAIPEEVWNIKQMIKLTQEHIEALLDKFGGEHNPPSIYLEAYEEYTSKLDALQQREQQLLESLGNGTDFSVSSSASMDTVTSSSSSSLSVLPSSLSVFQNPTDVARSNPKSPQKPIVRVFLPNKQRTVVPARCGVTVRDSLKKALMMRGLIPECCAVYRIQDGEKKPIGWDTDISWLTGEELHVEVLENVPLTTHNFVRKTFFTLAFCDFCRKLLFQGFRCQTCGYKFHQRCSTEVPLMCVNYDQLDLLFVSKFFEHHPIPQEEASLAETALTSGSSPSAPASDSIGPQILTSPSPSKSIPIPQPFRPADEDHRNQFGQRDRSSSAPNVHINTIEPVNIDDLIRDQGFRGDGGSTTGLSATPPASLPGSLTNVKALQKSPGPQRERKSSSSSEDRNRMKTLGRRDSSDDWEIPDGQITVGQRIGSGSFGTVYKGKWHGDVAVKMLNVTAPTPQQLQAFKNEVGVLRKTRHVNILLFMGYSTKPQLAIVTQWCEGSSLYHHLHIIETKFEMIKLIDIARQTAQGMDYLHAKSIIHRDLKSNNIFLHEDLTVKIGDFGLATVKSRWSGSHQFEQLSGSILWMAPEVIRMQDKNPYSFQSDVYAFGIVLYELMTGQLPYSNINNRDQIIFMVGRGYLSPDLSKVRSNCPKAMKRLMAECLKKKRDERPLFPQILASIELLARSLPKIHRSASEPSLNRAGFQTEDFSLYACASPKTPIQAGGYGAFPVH
Chain of Aurora kinase A (Homo sapiens) (O14965 whole entry, the tested form may be a part): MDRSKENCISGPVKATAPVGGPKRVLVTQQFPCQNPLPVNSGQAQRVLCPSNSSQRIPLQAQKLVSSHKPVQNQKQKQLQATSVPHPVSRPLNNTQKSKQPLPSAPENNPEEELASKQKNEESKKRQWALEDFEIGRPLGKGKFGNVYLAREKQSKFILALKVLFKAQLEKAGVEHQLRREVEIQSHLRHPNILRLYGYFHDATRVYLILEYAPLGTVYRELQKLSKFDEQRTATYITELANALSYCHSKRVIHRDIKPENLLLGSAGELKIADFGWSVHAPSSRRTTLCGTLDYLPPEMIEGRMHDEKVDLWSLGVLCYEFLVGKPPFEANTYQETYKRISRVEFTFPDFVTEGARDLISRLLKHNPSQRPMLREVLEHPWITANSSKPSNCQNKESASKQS
Chain of Hepatocyte growth factor receptor (Homo sapiens) (P08581 whole entry): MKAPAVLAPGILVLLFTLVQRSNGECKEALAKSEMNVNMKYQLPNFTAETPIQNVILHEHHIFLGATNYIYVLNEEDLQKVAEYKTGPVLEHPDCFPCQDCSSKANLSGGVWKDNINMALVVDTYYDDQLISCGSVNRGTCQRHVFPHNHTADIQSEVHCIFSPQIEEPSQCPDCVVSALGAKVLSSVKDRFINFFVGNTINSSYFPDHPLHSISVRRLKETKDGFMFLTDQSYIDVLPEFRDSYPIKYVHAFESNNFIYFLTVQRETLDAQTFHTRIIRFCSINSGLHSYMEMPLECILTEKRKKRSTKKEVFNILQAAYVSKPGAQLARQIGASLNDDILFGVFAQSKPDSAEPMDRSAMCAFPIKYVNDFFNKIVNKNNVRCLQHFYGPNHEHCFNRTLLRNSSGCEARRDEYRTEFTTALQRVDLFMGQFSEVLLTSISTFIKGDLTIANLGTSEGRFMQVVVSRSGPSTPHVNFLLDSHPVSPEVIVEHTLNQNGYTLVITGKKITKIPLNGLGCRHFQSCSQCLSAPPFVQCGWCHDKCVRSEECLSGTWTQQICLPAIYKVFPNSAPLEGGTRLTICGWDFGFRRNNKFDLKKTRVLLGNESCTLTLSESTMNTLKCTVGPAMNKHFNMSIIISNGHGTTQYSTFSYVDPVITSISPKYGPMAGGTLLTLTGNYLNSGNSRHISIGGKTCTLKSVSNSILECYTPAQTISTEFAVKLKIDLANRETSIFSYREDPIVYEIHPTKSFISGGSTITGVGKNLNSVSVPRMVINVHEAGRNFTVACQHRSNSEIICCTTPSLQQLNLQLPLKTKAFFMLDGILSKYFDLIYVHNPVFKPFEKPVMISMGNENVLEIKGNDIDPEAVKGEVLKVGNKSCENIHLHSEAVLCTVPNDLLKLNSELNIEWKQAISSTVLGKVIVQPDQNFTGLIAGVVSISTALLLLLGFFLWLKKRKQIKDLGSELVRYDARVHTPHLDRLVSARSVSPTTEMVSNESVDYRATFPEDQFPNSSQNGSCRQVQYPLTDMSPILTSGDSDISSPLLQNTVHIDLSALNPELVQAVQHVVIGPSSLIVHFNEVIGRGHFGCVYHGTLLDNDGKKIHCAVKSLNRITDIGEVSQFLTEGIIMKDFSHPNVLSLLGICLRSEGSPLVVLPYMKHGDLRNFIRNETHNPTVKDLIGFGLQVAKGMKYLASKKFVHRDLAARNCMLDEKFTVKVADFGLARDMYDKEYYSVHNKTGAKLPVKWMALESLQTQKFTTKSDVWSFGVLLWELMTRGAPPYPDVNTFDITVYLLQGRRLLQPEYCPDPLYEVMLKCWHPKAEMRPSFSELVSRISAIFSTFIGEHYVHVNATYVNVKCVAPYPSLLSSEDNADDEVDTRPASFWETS
Chain of CYP3A4 (P08684 whole entry): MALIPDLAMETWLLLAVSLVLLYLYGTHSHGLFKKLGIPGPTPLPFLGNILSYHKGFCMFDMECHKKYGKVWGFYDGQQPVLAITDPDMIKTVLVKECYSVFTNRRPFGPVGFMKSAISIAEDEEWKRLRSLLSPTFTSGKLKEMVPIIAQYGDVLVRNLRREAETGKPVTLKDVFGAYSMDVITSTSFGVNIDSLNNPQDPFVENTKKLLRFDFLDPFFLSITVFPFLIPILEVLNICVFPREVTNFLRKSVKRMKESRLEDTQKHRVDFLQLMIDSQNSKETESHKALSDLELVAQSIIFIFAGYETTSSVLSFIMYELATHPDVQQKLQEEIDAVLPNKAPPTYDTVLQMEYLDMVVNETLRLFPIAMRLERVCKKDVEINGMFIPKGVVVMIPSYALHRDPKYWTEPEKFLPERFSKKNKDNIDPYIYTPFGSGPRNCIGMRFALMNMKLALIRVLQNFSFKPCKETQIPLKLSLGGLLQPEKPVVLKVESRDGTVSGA

- inhibition [2]: 100%
- remaining at 1 h, 100 µM [3]: 22.4%
- inhibition [4]: 53%
- AUC(0-t) [5]: 2700 ng·h/mL
- inhibition [7]: 0%
- inhibition [9]: 11%
- pIC50 [10]: 7.96
- inhibition [11]: 3%
- MRT [15]: 1.85 h
- clearance [16]: 8.08 mL/min/kg
- inhibition [18]: 6%
- remaining at 10 min [19]: 96.8%
- remaining at 1 h [20]: 99.2%
- half-life [22]: > 4.82 h
- inhibition [23]: 102%
- inhibition at 0.25 h, 10 µM (CYP3A4): 6.4%
- inhibition [24]: 76%
SMILES: CN1CCN(c2ccc(C(=O)Nc3n[nH]c4c3CN(Cc3cc(F)cc(F)c3)C4(C)C)cc2)CC1
- Activity (KM12 [1]): 74%
- Activity (KM12 [6]): 7.22%
- viability at 0.125 µM (KM12 [8]): 63.5%
- Activity (KM12 [12]): 1.26%
- Activity (KM12 [13]): 7.65%
- Activity (KM12 [14]): 2.45%
- Activity (KM12 [17]): 36.3%
- Activity (KM12 [21]): 18.23%

Source: ChEMBL document CHEMBL4840303, “Design, synthesis, biological evaluation and pharmacophore model analysis of novel tetrahydropyrrolo[3,4-c]pyrazol derivatives as potential TRKs inhibitors” (Eur J Med Chem, 2021)
